In the library only some 4% were active in any assay of this set; here they are far more common.
MPTP inh: inhibitors of mitochondrial permeability transition pore. isolated mouse mitochondria, Ca2+ swelling absorbance, 30 min. inhibition, % at 10 µM. hit rate 1.4% among 360,000;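 active = inhibition of 50% or more, scaled per plate between neutral and stimulator controls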;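 note: 0% = DMSO wells given calcium and 100% = 1 mM EGTA wells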
DAGLB inh: diacylglycerol lipase beta (human) inhibition; Q8NCG7; HEK293T DAGLB membrane lysate, EnzChek fluorogenic substrate; inhibition, % at 5.17 µM; hit rate 0.059% among 340,000; AID 504411; in the data active = inhibition above about 34%;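 note: 0% = enzyme with vehicle and 100% = wells lacking enzyme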
Target sequence (Q8NCG7 whole entry, looked up): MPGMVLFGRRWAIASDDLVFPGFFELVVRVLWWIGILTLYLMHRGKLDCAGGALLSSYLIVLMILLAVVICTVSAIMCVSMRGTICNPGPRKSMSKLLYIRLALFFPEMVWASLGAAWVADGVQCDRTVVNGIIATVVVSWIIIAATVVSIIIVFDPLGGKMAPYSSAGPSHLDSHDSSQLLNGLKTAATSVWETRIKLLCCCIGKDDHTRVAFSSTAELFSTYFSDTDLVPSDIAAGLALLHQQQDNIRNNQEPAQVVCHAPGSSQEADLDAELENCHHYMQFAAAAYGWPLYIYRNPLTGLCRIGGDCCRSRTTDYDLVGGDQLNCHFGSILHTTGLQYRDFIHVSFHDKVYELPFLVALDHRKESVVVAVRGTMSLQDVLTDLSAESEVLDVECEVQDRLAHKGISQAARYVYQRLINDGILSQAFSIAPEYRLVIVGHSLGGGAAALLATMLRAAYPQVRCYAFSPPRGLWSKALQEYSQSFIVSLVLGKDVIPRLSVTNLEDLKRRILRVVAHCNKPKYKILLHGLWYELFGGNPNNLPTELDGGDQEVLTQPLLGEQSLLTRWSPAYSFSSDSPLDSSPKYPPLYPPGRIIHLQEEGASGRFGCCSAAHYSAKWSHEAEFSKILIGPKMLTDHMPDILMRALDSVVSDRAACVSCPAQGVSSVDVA
TAAR1 antagonist: antagonists of human TAAR1; Q96RJ0; hit rate 1.5% among 360,000; CHO RD-HGA16 TAAR1, Fluo-8 calcium fluorescence, antagonist; AID 624466; inhibition, % at 3 µM;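 active = inhibition above a per-plate cutoff, the mean inhibition of test compounds on that plate plus 3 SD, cut at about 49% in these data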;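 note: 0% = DMSO plus EC80 beta-PEA response and 100% = DMSO alone without agonist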
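Material: CHO RD-HGA16 cells bearing hTAAR1; compound dosing: one-point dosing, 3 µM nominal final; schedule: dye loading 75 min at 37 °C, then 30 min room temperature; measured by: calcium fluorescence with Fluo-8; control set: vehicle and agonist controls; replication: n of 1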
TAAR1 ag: human TAAR1 agonism; Q96RJ0; CHO RD-HGA16 TAAR1, Fluo-8 calcium fluorescence; vehicle wells 0%, saturating PEA agonist 100%; activation, % at 3 µM; hit rate 0.99% among 360,000; AID 624467;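 active = activation above the mean activation of all test compounds in the run plus 3 SD, cut at about 38% in these data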
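Benchmarks: low control DMSO, high control PEA (EC100); System: CHO RD-HGA16 cells carrying human TAAR1 plus Gα16; Detection: Fluo-8 fluorescence, 5 s baseline then 140 s kinetic read; Schedule: 17-24 h plating, Fluo-8 75 min 37 °C, 30 min RT; Read-out basis: % activation from peak over basal fluorescence ratio, DMSO-to-PEA scaled.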
GPR7 antagonist: human neuropeptides B/W receptor 1 antagonism | inhibition, % at 4.4 µM | GPR7-expressing cells, fluorescence antagonist assay | P48145 | hit rate 1.1% among 290,000; in the data active = inhibition above about 16%, passing the limit was not always enough;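 note: cells stimulated with the agonist NPW; 0% = agonist with vehicle and 100% = vehicle without agonist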
GPR7 antag cf: confirmation of human GPR7 antagonists. hit rate 52% among 2,400. shares compounds with GPR7 antagonist. inhibition, % at 4.4 µM. GPR7-expressing cells, calcium fluorescence antagonist mode; in the data active = inhibition above about 24%;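 note: stimulated with the GPR7 agonist NPW; 0% = agonist plus vehicle and 100% = vehicle alone without agonist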
MCHR1 antagonist: counter-screen for GPR7 antagonists: antagonists of human MCHR1 | shares compounds with GPR7 antagonist | MCHR1-expressing cells, fluorescence antagonist assay | inhibition, % at 4.4 µM | hit rate 62% among 2,400;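 note: 0% = vehicle with agonist and 100% = vehicle without agonist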
MPTP counter: mitochondrial membrane potential, counter-screen; shares compounds with MPTP inh; isolated mitochondria, Rhodamine 123 fluorescence; inhibition, % at 10 µM; hit rate 78% among 5,000;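 note: 0% = DMSO vehicle and 100% = positive control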
MPTP swell DR: dose response confirmation of mitochondrial permeability transition pore inhibitors | shares compounds with MPTP inh | isolated mitochondria swelling, absorbance | IC50, µM | hit rate 58% among 780 | AID 651561; in the data active = IC50 below about 20 µM
MPTP cs DR: counter-screen for mitochondrial permeability transition pore inhibitors, dose response. shares compounds with MPTP inh. isolated mitochondria counterscreen, fluorescence read-out. IC50, µM. AID 651564. hit rate 49% among 780; in the data active = IC50 below about 80 µM
* = called active by the depositor; . = no result shown. Cut-off read from the data, not from the text of the source, unless noted: active = inhibition above about 22%; inactive = the rest.

SMILES	MPTP inh	DAGLB inh	TAAR1 antagonist	TAAR1 ag	GPR7 antagonist	GPR7 antag cf	MCHR1 antagonist	MPTP counter	others
Cc1ccc(NC(=O)CSc2ncnc3ccccc23)cc1S(=O)(=O)N1CCCCC1	79*	-8	38	5	23*	58*	63*	71*
O=C(c1ccc(F)cc1)N1CCN2C(=O)c3ccccc3C12c1ccccc1 (stereo unspecified)	2	-2	3	3	-6	.	.	.
COc1ccc2c(COC(=O)CNS(=O)(=O)c3ccccc3)cc(=O)oc2c1	-2	-1	-22	2	.	.	.	.
COCCNc1nc(NC(C)C)nc2ccsc12	1	.	-13	16	.	.	.	.
O=C(Nc1cccc(Cl)c1)c1cc(S(=O)(=O)NCCc2ccc(Cl)cc2)ccc1F	70*	-14	-2	6	21*	-8	43*	71*
CCOc1ccc(C(C)NC(=S)NCc2ccc(Cl)cc2)cc1 (stereo unspecified)	60*	-4	21	45*	30*	61*	70*	94*
CC(C)CCC(C)NC(=O)Cc1ccc(S(=O)(=O)N2CCOCC2)s1 (stereo unspecified)	1	-1	-24	2	-13	.	.	.
COCCCNCCCOc1ccc(Cl)cc1C(C)(C)C	82*	2	15	13	22*	26*	33*	-15	MPTP swell DR=6*;MPTP cs DR=>80
CCOc1cc(CNCc2ccccc2)ccc1OCc1ccc(Cl)cc1	68*	-5	47	48*	66*	56*	78*	73*
O=C(NC1CCCC1)[C@@H]1CCCN1C(=O)[C@H](Cc1cccnc1)NC(=O)N1CCOCC1	.	.	-6	3	.	.	.	.
C=CCN1C[C@H](COC(=O)c2ccc(C)c(C)c2)Oc2cccc(F)c2S1(=O)=O	.	.	28	1	.	.	.	.
CNCCCOc1ccc(Cl)cc1C(C)(C)C	91*	0	-3	22	25*	41*	48*	-12	MPTP swell DR=5.1*;MPTP cs DR=>80
c1cc(-c2cc3nc(NCC4CC4)ccn3n2)ccc1OCCN1CCOCC1	0	.	42	9	.	.	.	.
CSCCC(C(=O)NC(C)(C)C)n1c(-c2ccc3c(c2)OCO3)nc2ccccc21 (stereo unspecified)	1	.	-19	-2	.	.	.	.
O=C(Nc1ccc2ccccc2c1)c1ccccc1O	98*	-5	23	2	30*	39*	53*	92*
CN(C)CCCN(C(=O)CCc1ccccc1)c1nc2ccc(Cl)cc2s1	93*	-4	13	12	23*	73*	85*	-17
O=C1CC(c2cc(-c3ccccc3)no2)C1	-2	-1	-12	2	14	.	.	.
O=C(c1cc2sccc2n1Cc1ccc(F)cc1)N1CCN(c2nc3ccccc3s2)CC1	90*	-6	18	2	32*	28*	38*	103*
COc1cc(C(O)c2nc(-c3ccc(C)c(C)c3)cs2)ccc1F (stereo unspecified)	4	.	18	0	.	.	.	.
O=[N+]([O-])c1ccc(NC(=S)NCCc2ccc(Cl)cc2)cc1	88*	0	57*	8	49*	65*	70*	85*
C=CCSc1nsc(NC(=O)Nc2ccc(F)cc2)n1	98*	1	43	10	36*	61*	61*	78*
N#Cc1ccc(NC(=O)Nc2cccc(C#N)c2)cc1	72*	0	-5	13	25*	36*	55*	100*
COc1ccc(Nc2sc(C(=O)c3ccc(Cl)cc3)c(N)c2C(=O)Nc2ccccc2OC)cc1	68*	9	73*	107*	71*	93*	100*	75*
COc1ccc(NC(=O)CN(C)C(=O)c2cn(-c3ccccc3)nc2-c2ccc(Cl)cc2)cc1	1	1	12	-1	.	.	.	.
O=C(NC1CCN(Cc2ccccc2)CC1)c1ccc(S(=O)(=O)NCc2ccco2)cc1	24	1	-20	4	1	.	.	.
SMILES	MPTP inh	DAGLB inh	TAAR1 antagonist	TAAR1 ag	GPR7 antagonist	GPR7 antag cf	MCHR1 antagonist	MPTP counter	others
OC1c2c(F)cccc2N=C2CCCCN21 (stereo unspecified)	-2	.	9	2	.	.	.	.
CCCc1ccc(C(C)NC(=S)NCc2ccc(F)cc2)cc1 (stereo unspecified)	64*	-6	70*	58*	59*	79*	93*	91*
CN1CCN(c2ccc(Cl)cc2NC(=O)/C=C/c2cccc(F)c2)CC1	74*	2	5	10	27*	43*	28*	-23	MPTP swell DR=6.8*;MPTP cs DR=>80
O=C(c1ccccc1)c1ccc(Cn2cc(-c3ccccc3)nn2)cc1	85*	-7	37	3	41*	47*	61*	99*
Cc1ccc(CN2CCC[C@]3(N[C@H](c4ccc(C)cc4)[C@@H]4C(=O)N(Cc5ccccc5)C(=O)[C@@H]43)C2=O)cc1	-2	-8	-18	1	.	.	.	.
CCOC(=O)C1=C(COC(=O)/C=C/c2ccc(OCC)c(OC)c2)NC(=O)NC1C (stereo unspecified)	0	0	10	3	.	.	.	.
O=C(Nc1ccc(Cl)cc1)Nc1nc(-c2ccccc2O)cs1	99*	-1	4	11	31*	67*	62*	67*
CCCN(CC(=O)Nc1cccc(Br)c1)CC(=O)Nc1ccc(F)c(F)c1F	74*	-6	16	3	23*	31*	47*	75*
O=[N+]([O-])c1ccc(NC(=S)NCCc2ccccc2)cc1	87*	-5	-6	14	47*	61*	59*	88*
Cc1ncc(CO)c2c1Oc1nc(-c3ccccc3)nc(SCC(=O)N3CCCCC3)c1C2	-1	5	41	9	-20	.	.	.
Cc1c(C)c2c(OCC(=O)NCc3ccccn3)cc3c(c2oc1=O)CCC(C)(C)O3	0	-3	33	2	-4	.	.	.
CN1CCN(CCOC2Cc3ccccc3Sc3ccc(Cl)cc32)CC1 (stereo unspecified)	90*	-3	9	12	23*	33*	44*	-11	MPTP swell DR=6.5*;MPTP cs DR=>80
Cc1ccc(CN(Cc2cc3cccc(C)c3[nH]c2=O)C(=S)NCCCN(C)C)cc1	65*	0	4	22	36*	47*	30*	-13	MPTP swell DR=12*;MPTP cs DR=>80
CCN(CC)S(=O)(=O)c1ccc(N2CCOCC2)c(NC(=O)c2cccc3ccccc23)c1	1	-5	40	12	-3	.	.	.
